Experimental data taken from ChEMBL document CHEMBL4118175, “Anti-allergic inflammatory components from Sanguisorba officinalis L” (Bioorg Med Chem Lett, 2018).
The source made the active and inactive calls. The calls are words filed in the database; no cut-off is given here.

Legend:
[1] = target: Transcription factor p65 (Mus musculus) (UniProt Q04207); experiment: Inhibition of NFkappaB nuclear translocation in LPS-stimulated mouse RAW264.7 cells at 20 uM pretreated for 2 hrs followed by LPS-induction by DAPI-staining based immunofluorescence microscopic method; assay type: cell-based
How it was run: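 Cells in eight-well glass chambers preincubated 2 h with samples (20 µM) or Bay 11-7082 before LPS 1 µg/mL; immunostaining with polyclonal anti-p65 and Alexa Fluor 488 secondary to view nuclear translocation.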

[2] = system: RAW264.7; experiment: Anti-inflammatory activity in mouse RAW264.7 cells assessed as reduction in LPS-stimulated COX2 protein expression at 20 uM preincubated for 2 hrs followed by LPS addition measured after 18 hrs by Western blot analysis; assay type: functional, cell-based
How it was run: (§1)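 Pretreatment 2 h with samples (20 µM) then LPS 200 ng/mL for 18 h; COX-2 and iNOS protein by Western blot.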

[3] = system: RAW264.7; experiment: Cytotoxicity against mouse RAW264.7 cells at 5 and 20 uM after 24 hrs by MTS assay; assay type: cell-based; conditions: raw264.7, 24 h
How it was run: (§2)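 RBL-2H3 (seeded overnight) or RAW264.7 cells exposed to 5 and 20 µM samples for 24 h; viability by MTS; three independent experiments, mean ± SEM.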

[4] = system: RBL-2H3; experiment: Cytotoxicity against rat RBL2H3 cells at 5 and 20 uM after 24 hrs by MTS assay; assay type: cell-based; conditions: rbl-2h3, 24 h; how it was run: as §2
[5] = system: RAW264.7; experiment: Anti-inflammatory activity in mouse RAW264.7 cells assessed as inhibition of LPS-induced nitric oxide production preincubated for 2 hrs followed by LPS addition measured after 24 hrs by Griess method; assay type: functional, cell-based
How it was run: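 Following 2 h sample pretreatment, LPS added for 24 h; supernatant NO read with Griess reagent; triplicate, mean ± SEM.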

[6] = system: RBL-2H3; experiment: Anti-inflammatory activity in PMA/A23187-stimulated rat RBL2H3 cells assessed as reduction of beta-hexosaminidase secretion preincubated for 1 hr followed by PMA/A23187 stimulation for 1 hr using 4-nitrophenyl-N-acetyl-beta-D-glucosaminide substrate; assay type: functional, cell-based
How it was run: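 After overnight plating, cells pretreated 1 h then stimulated with 30 ng/mL PMA plus 350 ng/mL A23187 for 1 h; supernatants collected for β-hexosaminidase detection; triplicate, mean ± SEM.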

[7] = system: RBL-2H3; experiment: Anti-inflammatory activity in IgE sensitized and DNP-BSA-stimulated rat RBL2H3 cells assessed as reduction of IL4 secretion preincubated for 2 hrs followed by DNP-BSA stimulation for 18 hrs by ELISA; assay type: functional, cell-based
How it was run: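 IgE-sensitized cells (overnight, 37 °C) pretreated with compounds 2 h, then challenged with 1 µg/mL DNP-BSA for 18 h; IL-4 in supernatant quantified by ELISA kit. Cells seeded in 48-well plates overnight; triplicate, mean ± SEM.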

[8] = system: RAW264.7; experiment: Anti-inflammatory activity in mouse RAW264.7 cells assessed as inhibition of LPS-induced TNF-alpha production at 20 uM preincubated for 2 hrs followed by LPS addition measured after 24 hrs by ELISA; assay type: functional, cell-based
How it was run: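 Cells pretreated 2 h with compounds (20 µM) before LPS (500 ng/mL) for 24 h; supernatant TNF-α by ELISA kit; triplicate, mean ± SEM.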

[9] = target: Transcription factor p65 (Homo sapiens) (UniProt Q04206); experiment: Inhibition of PMA-induced NFkappaB P65 activation (unknown origin) expressed in human HEK293T cells transfected with pNF-kappaB-SEAP preincubated for 2 hrs followed by PMA stimulation measured after overnight incubation by NFkappaB reporter gene assay; assay type: cell-based
How it was run: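 293T cells carrying pNFκB-SEAP reporter plasmid, pretreated with samples then PMA-stimulated; NF-κB transcription read as SEAP; triplicate, mean ± SEM.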

[10] = system: RBL-2H3; experiment: Anti-inflammatory activity in PMA/A23187-stimulated rat RBL2H3 cells assessed as reduction of IL4 secretion preincubated for 2 hrs followed by PMA/A23187 stimulation for 18 hrs by ELISA; assay type: functional, cell-based
How it was run: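 Cells plated overnight, pretreated 2 h, then stimulated with 30 ng/mL PMA plus 350 ng/mL A23187 for 18 h; supernatant IL-4 by ELISA kit; triplicate, mean ± SEM.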

[11] = system: RAW264.7; experiment: Anti-inflammatory activity in mouse RAW264.7 cells assessed as reduction in LPS-stimulated iNOS protein expression at 20 uM preincubated for 2 hrs followed by LPS addition measured after 18 hrs by Western blot analysis; assay type: functional, cell-based; how it was run: as §1

Chain of Transcription factor p65 (Homo sapiens) (Q04206 whole entry): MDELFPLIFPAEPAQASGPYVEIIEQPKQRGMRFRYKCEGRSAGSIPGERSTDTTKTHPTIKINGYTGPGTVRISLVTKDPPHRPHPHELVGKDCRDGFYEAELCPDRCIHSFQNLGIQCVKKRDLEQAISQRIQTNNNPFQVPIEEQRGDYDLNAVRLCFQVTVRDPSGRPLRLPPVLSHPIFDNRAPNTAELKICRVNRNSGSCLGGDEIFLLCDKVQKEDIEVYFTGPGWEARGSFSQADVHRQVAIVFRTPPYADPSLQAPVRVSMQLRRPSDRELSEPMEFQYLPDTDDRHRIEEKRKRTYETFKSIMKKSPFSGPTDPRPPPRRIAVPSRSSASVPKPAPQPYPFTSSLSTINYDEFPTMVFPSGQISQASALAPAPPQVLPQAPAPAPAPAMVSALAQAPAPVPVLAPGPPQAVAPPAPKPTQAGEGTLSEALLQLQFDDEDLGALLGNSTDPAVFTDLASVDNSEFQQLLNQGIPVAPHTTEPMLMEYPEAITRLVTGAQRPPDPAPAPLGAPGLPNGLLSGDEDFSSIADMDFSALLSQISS
Chain of Transcription factor p65 (Mus musculus) (Q04207 whole entry): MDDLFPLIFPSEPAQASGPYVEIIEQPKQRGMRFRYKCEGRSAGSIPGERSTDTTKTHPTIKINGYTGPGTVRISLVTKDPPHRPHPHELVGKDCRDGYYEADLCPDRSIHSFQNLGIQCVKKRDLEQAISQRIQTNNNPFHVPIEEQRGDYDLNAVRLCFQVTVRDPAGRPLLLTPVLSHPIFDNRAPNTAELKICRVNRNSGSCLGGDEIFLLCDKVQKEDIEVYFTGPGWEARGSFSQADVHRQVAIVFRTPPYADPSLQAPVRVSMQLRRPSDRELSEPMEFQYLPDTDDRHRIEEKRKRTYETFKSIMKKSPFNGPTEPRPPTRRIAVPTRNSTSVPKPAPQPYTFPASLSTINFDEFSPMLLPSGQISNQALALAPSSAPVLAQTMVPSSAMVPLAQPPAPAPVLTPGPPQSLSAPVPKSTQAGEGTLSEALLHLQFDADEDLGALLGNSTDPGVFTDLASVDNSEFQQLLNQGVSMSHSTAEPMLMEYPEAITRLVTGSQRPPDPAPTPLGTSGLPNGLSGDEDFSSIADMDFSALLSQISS

Row | SMILES | NFkappaB nuclear translocation inhibition (qualitative call) [1] | inhibition [9] | Activity [2] | Activity [3] | Activity [4] | Activity [5] | Activity [6] | Activity [7] | Activity [8] | Activity [10] | Activity [11]
1 | Cc1ccc(-c2cc(C(F)(F)F)nn2-c2ccc(S(N)(=O)=O)cc2)cc1 |  |  | Active |  |  |  |  |  |  |  | 
2 | COc1cc2c(=O)oc3c(OC)c(OC)cc4c(=O)oc(c1O)c2c34 |  |  |  | Toxic | Toxic |  |  |  |  |  | 
3 | C[C@@H]1CC[C@]2(C(=O)O[C@@H]3O[C@H](CO)[C@@H](O)[C@H](O)[C@H]3O)CC[C@]3(C)C(=CC[C@@H]4[C@@]5(C)C[C@@H](O)[C@@H](O)C(C)(C)[C@@H]5CC[C@]43C)[C@@H]2[C@]1(C)O |  |  |  | Non-Toxic | Non-Toxic |  | Active | Dose-dependent effect | Active | Dose-dependent effect | 
4 | C=CCc1ccc(O[C@@H]2O[C@H](CO[C@@H]3OC[C@@H](O)[C@H](O)[C@H]3O)[C@@H](O)[C@H](O)[C@H]2O)cc1 |  |  | Active | Non-Toxic | Non-Toxic | Active | Active | Dose-dependent effect | Active | Dose-dependent effect | Active

More lines, main results first:

Row | NFkappaB nuclear translocation inhibition (qualitative call) [1] | inhibition [9] | SMILES | Activity [2] | Activity [3] | Activity [4] | Activity [5] | Activity [6] | Activity [7] | Activity [8] | Activity [10] | Activity [11]
5 | Active |  | Cc1ccc(S(=O)(=O)/C=C/C#N)cc1 |  |  |  |  |  |  |  |  | 
6 | Active | Dose-dependent effect | C[C@@H]1CC[C@]2(C(=O)O)CC[C@]3(C)C(=CC[C@@H]4[C@@]5(C)CC[C@H](O[C@@H]6OC[C@H](O)[C@H](O)[C@H]6O)C(C)(C)[C@@H]5CC[C@]43C)[C@@H]2[C@]1(C)O |  | Non-Toxic | Non-Toxic | Active | Active | Dose-dependent effect | Active | Dose-dependent effect | 
7 | Active | Dose-dependent effect | CC1=C2C3=CC[C@@H]4[C@@]5(C)CC[C@H](O[C@@H]6OC[C@H](O)[C@H](O)[C@H]6O)C(C)(C)[C@@H]5CC[C@@]4(C)[C@]3(C)CC[C@@]2(C(=O)O[C@@H]2O[C@H](CO)[C@@H](O)[C@H](O)[C@H]2O)CC[C@H]1C | Active | Non-Toxic | Non-Toxic | Active | Active | Dose-dependent effect | Active | Dose-dependent effect | Active
8 | Active | Dose-dependent effect | CC(CCCC(C)(C)O)CCO[C@@H]1O[C@H](CO[C@@H]2O[C@@H](CO)[C@H](O)[C@H]2O)[C@@H](O)[C@H](O)[C@H]1O (stereo not given in full) | Active | Non-Toxic | Non-Toxic | Active | Active | Dose-dependent effect | Active | Dose-dependent effect | Active
